Each block holds one compound with its values, some of them ahead of it.
What was measured:
[1] = molecular target: Free fatty acid receptor 1 (Homo sapiens, UniProt O14842); assay: Agonist activity at human GPR40 expressed in CHO cells by calcium influx assay; type: functional, cell-based
Procedure, shortened: (§1)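 CHO cells stably expressing the receptor (GPR40, GPR41, GPR43 or GPR120) plated 24 h before assay and loaded with calcium dye for 1 h. Calcium flux read on FLIPR Tetra. Agonist response taken as maximum fluorescence change over baseline. Concentration-response curves fitted for EC50. GW9508 run as positive control.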

[2] = molecular target: T1, hERG (KCNH2) (Homo sapiens, UniProt Q12809); assay: Inhibition of human ERG expressed in cell membranes at 20 uM after 4 hrs by fluorescence polarization assay; conditions: cell membranes that express human ERG
Procedure, shortened: (§2)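 Predictor hERG fluorescence polarization kit used per manufacturer's protocol. hERG-containing cell membranes incubated with fluorescent tracer and test compound at 1, 5 or 20 uM for 4 h.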

[3] = molecular target: T2, CYP1A2 (Homo sapiens, UniProt P05177); assay: Inhibition of CYP1A2 (unknown origin) at 20 uM by P450-glo assay; type: ADME
T2 sequence (P05177 whole entry): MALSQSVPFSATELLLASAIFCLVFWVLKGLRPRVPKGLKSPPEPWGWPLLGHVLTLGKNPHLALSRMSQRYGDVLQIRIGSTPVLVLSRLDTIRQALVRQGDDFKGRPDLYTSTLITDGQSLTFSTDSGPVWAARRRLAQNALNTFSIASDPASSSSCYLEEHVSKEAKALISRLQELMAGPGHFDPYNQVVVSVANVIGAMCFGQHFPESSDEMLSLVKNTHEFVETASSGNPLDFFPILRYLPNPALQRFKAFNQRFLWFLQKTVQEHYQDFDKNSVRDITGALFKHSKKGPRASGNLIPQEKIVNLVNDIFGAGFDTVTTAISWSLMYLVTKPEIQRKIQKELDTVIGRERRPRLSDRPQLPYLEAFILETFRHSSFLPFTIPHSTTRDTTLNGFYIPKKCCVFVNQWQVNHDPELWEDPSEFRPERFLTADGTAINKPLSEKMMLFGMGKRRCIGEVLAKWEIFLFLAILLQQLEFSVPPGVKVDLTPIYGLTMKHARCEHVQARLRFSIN
Procedure, shortened: (§3)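 P450-Glo luminescent assay run per manufacturer's protocol. Each CYP isoform incubated with its luminogenic substrate and test compound at 20 uM (0.25% DMSO final), in quadruplicate. Control membranes without CYP served as baseline.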

[4] = molecular target: T3, Free fatty acid receptor 4 (Homo sapiens, UniProt Q5NUL3); assay: Agonist activity at human GPR120 (unknown origin) expressed in CHO cells by calcium influx assay; type: functional, cell-based; procedure, shortened: as §1
T3 sequence (Q5NUL3 whole entry): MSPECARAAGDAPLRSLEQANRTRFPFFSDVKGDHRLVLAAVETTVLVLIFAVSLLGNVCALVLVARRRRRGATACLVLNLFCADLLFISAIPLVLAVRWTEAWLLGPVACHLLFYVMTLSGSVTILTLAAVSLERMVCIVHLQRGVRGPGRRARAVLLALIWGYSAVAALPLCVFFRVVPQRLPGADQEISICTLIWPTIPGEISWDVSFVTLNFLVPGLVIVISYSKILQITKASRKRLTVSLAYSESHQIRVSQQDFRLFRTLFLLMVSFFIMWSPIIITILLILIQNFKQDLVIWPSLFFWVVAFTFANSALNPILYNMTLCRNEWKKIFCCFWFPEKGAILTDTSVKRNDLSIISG

[5] = Protein binding in mouse plasma at 1 uM after 5 hrs by HPLC-MS/MS analysis; type: ADME, cell-free; conditions: read-out: PPB (converted)
Procedure, shortened: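 Equilibrium dialysis (MWCO 12-14 kDa) of mouse plasma spiked at 1 uM (1% solvent final) against PBS pH 7.4, 37 °C, orbital shaking, 5 h, in quadruplicate. Chamber samples matrix-matched, precipitated with acetonitrile and analysed by HPLC-MS/MS. % bound = (1 − buffer/plasma peak area) × 100. Recovery checked against an undialyzed standard. Verapamil used as reference.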

[6] = molecular target: T1, hERG (KCNH2); assay: Inhibition of human ERG expressed in cell membranes at 1 uM after 4 hrs by fluorescence polarization assay; conditions: cell membranes that express human ERG; procedure, shortened: as §2
[7] = Intrinsic clearance in BALB/c mouse liver microsomes at 2 uM after 40 mins by HPLC analysis; type: ADME; conditions: read-out: CLH
Procedure, shortened: (§4)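 BALB/c male mouse liver microsomes (pooled, perfused livers) at 0.42 mg protein/ml in 100 mM phosphate buffer pH 7.4 with MgCl2 and an NADPH-regenerating system. Compound at 2 uM (1.6% solvent final) incubated at 37 °C in duplicate. Five time points over 40 min, quenched with acetonitrile and read by HPLC-MS/MS. Controls lacked NADPH. kel from ln(AUC) vs time regression; T1/2 = 0.693/kel; CLint scaled per mg microsomal protein.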

[8] = Distribution coefficient, log D of the compound at pH 7.4 by LC-MS/MS analysis; type: physicochemical; conditions: octanol/water
Procedure, shortened: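 Shake-flask partitioning between n-octanol and PBS, run in duplicate. Compound added from 10 mM DMSO stock to pre-equilibrated phases, shaken 1 h and separated by centrifugation. Each phase diluted and quantified by LC-MS/MS. D calculated from peak areas corrected for dilution (100·So/Sp). Reference compound included.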

[9] = Half life in mouse plasma at 1 uM by LC-MS/MS analysis; type: ADME
Procedure, shortened: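 Compound at 1 uM (1% DMSO final) incubated in mouse plasma at 37 °C with shaking. Five time points sampled over 120 min, each quenched with acetonitrile and centrifuged. Supernatant analysed by LC-MS/MS for percentage remaining and T1/2. Verapamil and propantheline used as references.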

[10] = molecular target: CYP2C9 (Homo sapiens, UniProt P11712); assay: Inhibition of CYP2C9 (unknown origin) at 20 uM by P450-glo assay; type: ADME; procedure, shortened: as §3
[11] = molecular target: T1, hERG (KCNH2); assay: Inhibition of human ERG expressed in cell membranes at 5 uM after 4 hrs by fluorescence polarization assay; conditions: cell membranes that express human ERG; procedure, shortened: as §2
[12] = molecular target: T4, Free fatty acid receptor 2 (Homo sapiens, UniProt O15552); assay: Agonist activity at human GPR43 (unknown origin) expressed in CHO cells by calcium influx assay; type: functional, cell-based; procedure, shortened: as §1
T4 sequence (O15552 whole entry): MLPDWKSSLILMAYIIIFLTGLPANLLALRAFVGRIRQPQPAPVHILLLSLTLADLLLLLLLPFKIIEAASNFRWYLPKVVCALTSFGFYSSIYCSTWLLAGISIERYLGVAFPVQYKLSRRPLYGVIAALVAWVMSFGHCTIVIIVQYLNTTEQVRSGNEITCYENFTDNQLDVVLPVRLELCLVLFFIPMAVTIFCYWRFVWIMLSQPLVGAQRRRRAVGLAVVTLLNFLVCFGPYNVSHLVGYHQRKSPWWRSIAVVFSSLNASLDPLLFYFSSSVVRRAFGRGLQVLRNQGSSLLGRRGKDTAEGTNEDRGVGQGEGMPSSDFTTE

[13] = Metabolic stability in BALB/c mouse liver microsomes at 2 uM after 40 mins by HPLC analysis; type: ADME; procedure, shortened: as §4
[14] = molecular target: CYP2C19 (Homo sapiens, UniProt P33261); assay: Inhibition of CYP2C19 (unknown origin) at 20 uM by P450-glo assay; type: ADME; procedure, shortened: as §3
[15] = molecular target: CYP2D6 (Homo sapiens, UniProt P10635); assay: Inhibition of CYP2D6 (unknown origin) at 20 uM by P450-glo assay; type: ADME; procedure, shortened: as §3
[16] = molecular target: CYP3A4 (Homo sapiens, UniProt P08684); assay: Inhibition of CYP3A4 (unknown origin) at 20 uM by P450-glo assay; type: ADME
[17] = molecular target: T5, Free fatty acid receptor 3 (Homo sapiens, UniProt O14843); assay: Agonist activity at human GPR41 (unknown origin) expressed in CHO cells by calcium influx assay; type: functional, cell-based; procedure, shortened: as §1
T5 sequence (O14843 whole entry): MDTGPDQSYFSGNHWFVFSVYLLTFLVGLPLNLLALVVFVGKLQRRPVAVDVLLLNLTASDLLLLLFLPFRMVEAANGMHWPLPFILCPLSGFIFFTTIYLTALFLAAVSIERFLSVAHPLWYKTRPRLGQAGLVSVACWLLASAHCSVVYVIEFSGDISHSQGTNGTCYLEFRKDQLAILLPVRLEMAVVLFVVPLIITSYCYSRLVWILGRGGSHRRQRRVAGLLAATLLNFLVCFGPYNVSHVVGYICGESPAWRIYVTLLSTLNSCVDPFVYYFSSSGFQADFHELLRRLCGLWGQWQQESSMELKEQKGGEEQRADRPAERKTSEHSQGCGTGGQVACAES

Chain of CYP2C9 (P11712 whole entry): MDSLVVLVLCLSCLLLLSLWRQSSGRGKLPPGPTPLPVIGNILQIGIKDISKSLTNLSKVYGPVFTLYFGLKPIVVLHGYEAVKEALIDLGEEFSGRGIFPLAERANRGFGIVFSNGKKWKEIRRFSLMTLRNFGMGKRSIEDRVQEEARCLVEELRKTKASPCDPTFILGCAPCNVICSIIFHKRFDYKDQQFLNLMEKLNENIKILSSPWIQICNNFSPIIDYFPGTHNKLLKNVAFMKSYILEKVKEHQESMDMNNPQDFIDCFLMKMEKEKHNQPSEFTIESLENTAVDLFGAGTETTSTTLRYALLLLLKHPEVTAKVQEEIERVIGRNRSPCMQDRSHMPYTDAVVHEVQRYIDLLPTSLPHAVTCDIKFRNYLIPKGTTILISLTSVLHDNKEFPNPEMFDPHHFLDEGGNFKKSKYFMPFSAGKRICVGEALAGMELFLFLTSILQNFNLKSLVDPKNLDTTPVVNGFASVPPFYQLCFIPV
Chain of Free fatty acid receptor 1 (O14842 whole entry): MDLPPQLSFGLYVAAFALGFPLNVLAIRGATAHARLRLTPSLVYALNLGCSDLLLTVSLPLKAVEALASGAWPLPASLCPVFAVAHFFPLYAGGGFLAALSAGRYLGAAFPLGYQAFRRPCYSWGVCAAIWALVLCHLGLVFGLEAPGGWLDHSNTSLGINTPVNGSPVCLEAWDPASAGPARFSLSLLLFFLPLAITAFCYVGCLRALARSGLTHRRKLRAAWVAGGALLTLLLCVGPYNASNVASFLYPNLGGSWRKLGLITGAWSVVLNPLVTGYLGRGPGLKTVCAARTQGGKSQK
Chain of CYP2C19 (P33261 whole entry): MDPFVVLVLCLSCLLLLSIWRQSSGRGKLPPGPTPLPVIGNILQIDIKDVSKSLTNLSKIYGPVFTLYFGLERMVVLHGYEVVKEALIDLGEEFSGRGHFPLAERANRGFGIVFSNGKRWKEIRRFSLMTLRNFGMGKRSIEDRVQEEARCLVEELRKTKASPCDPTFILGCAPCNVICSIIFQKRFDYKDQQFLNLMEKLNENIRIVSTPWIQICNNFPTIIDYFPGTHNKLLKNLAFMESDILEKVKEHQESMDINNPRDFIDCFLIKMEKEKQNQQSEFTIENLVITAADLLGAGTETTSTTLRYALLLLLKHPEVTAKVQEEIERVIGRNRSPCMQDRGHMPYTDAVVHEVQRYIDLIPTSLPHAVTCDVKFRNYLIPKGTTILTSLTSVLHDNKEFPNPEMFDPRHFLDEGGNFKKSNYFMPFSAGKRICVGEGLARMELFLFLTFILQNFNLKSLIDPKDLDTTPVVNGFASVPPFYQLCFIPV
Chain of CYP3A4 (P08684 whole entry): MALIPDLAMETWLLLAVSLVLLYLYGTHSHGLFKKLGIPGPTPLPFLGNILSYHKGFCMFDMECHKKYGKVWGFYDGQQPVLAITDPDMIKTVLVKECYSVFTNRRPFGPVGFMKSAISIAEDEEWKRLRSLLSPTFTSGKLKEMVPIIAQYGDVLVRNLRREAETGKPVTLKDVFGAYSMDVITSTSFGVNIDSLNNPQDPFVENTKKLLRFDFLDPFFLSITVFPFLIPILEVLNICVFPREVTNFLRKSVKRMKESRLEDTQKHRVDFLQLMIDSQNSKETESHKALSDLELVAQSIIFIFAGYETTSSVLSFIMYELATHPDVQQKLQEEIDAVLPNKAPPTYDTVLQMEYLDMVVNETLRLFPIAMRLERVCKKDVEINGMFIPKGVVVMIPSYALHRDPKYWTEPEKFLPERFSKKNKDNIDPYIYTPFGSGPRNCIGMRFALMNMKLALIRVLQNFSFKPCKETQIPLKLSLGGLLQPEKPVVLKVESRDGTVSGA
T1 sequence (Q12809 whole entry): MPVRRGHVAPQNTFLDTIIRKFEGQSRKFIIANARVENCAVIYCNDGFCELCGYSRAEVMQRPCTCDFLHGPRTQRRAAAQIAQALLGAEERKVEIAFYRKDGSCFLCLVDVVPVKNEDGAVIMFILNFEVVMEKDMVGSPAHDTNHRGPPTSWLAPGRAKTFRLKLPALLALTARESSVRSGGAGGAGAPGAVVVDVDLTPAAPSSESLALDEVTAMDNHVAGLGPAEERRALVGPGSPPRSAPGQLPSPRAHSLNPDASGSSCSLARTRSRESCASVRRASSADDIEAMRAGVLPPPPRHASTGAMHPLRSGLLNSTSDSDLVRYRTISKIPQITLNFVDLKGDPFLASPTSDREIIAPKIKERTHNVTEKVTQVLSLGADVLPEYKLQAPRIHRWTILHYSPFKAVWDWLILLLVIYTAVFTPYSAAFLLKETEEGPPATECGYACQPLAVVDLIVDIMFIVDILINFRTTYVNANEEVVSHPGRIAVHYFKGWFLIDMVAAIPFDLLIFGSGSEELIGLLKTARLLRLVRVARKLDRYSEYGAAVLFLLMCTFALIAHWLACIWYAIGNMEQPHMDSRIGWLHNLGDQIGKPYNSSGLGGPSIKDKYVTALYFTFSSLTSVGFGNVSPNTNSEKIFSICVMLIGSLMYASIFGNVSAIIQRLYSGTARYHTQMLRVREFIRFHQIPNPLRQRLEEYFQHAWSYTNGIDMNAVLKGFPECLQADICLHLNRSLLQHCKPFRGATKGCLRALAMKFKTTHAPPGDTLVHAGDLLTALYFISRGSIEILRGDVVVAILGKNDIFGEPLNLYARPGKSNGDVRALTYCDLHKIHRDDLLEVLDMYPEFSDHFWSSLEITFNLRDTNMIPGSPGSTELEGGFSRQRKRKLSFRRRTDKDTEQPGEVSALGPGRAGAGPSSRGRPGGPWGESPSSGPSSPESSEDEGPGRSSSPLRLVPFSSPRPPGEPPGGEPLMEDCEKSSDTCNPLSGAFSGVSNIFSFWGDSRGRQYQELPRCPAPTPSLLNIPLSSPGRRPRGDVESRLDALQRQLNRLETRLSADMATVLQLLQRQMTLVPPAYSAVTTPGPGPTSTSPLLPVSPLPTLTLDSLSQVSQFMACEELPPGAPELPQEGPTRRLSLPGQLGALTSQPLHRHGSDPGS
Chain of CYP2D6 (P10635 whole entry): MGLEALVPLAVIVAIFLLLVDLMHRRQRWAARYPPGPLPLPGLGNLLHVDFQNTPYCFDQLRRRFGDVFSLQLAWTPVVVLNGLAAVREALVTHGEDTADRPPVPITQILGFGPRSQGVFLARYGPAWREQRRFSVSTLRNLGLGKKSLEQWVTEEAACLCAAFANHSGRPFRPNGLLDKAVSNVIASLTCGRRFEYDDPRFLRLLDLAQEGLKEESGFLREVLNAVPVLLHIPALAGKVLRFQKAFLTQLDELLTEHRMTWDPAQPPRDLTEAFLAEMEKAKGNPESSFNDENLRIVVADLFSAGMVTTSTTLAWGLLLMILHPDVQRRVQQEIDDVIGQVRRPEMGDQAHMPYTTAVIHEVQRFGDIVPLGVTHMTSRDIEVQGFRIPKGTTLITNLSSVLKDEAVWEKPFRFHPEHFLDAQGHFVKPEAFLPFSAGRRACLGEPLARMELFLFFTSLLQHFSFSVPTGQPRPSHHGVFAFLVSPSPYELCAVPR

EC50 [1]: 17.9 µM
SMILES: O=C(O)CCc1nnc(C(=O)Nc2ccc(OCc3ccccc3)cc2)s1

EC50 [1]: 6.64 µM
SMILES: O=C(O)CCc1ccc(OCc2nnc(C(=O)Nc3ccc(F)cc3)s2)cc1

EC50 [1]: > 10 µM
SMILES: COc1ccc(NC(=O)c2nnc(COc3ccc(CCC(=O)O)cc3)s2)cc1

EC50 [1]: 4.3 µM
SMILES: Cc1ccc(NC(=O)c2nnc(COc3ccc(CCC(=O)O)cc3)s2)cc1

EC50 [1]: 1.64 µM
SMILES: O=C(O)CCc1nnc(C(=O)Nc2cccc(-c3ccco3)c2)s1

inhibition at 20 µM [3]: 94.3% | EC50 [4]: > 10 µM | fraction unbound at 5 h, 1 µM [5]: 0.076 | EC50 [1]: 0.76 µM | microsomal CLint at 2 µM [7]: 21.6 µL/min/mg | logD [8]: 1.28 | half-life at 1 µM [9]: > 4 h | inhibition at 20 µM [10]: 9.8% | EC50 [12]: > 10 µM | half-life at 2 µM [13]: 1.29 h | inhibition at 20 µM [14]: 37.2% | inhibition at 20 µM [15]: 1.8% | inhibition at 20 µM [16]: 12.3% | EC50 [17]: > 10 µM
SMILES: Cc1cccc(-c2cccc(NC(=O)c3nnc(CCC(=O)O)s3)c2)c1
inhibition at 4 h, 20 µM [2]: 22% | inhibition at 4 h, 1 µM [6]: 8% | inhibition at 4 h, 5 µM [11]: 2%

inhibition at 20 µM [3]: 41.9% | fraction unbound at 5 h, 1 µM [5]: 0.072 | EC50 [1]: 10.6 µM | microsomal CLint at 2 µM [7]: 126 µL/min/mg | logD [8]: 1.46 | half-life at 1 µM [9]: 1.93 h | inhibition at 20 µM [10]: 85% | half-life at 2 µM [13]: 0.22 h | inhibition at 20 µM [14]: 77.7% | inhibition at 20 µM [15]: 22.7% | inhibition at 20 µM [16]: 55.2%
SMILES: O=C(O)CCc1ccc(OCc2nnc(C(=O)Nc3cccc(Cl)c3)s2)cc1
inhibition at 4 h, 20 µM [2]: 36% | inhibition at 4 h, 1 µM [6]: 1% | inhibition at 4 h, 5 µM [11]: -3%

EC50 [1]: 1.69 µM
SMILES: O=C(O)CCc1nnc(C(=O)Nc2cccc(-c3cccc(Cl)c3)c2)s1

EC50 [1]: 1.52 µM
SMILES: Cc1ccccc1NC(=O)c1nnc(COc2ccc(CCC(=O)O)cc2)s1

EC50 [1]: 4.68 µM
SMILES: COc1cccc(NC(=O)c2nnc(COc3ccc(CCC(=O)O)cc3)s2)c1

inhibition at 20 µM [3]: 47.2% | EC50 [4]: > 10 µM | fraction unbound at 5 h, 1 µM [5]: 0.059 | EC50 [1]: 1.28 µM | microsomal CLint at 2 µM [7]: 8 µL/min/mg | logD [8]: 0.96 | half-life at 1 µM [9]: > 4 h | inhibition at 20 µM [10]: -1.9% | EC50 [12]: > 10 µM | half-life at 2 µM [13]: 3.48 h | inhibition at 20 µM [14]: 25.2% | inhibition at 20 µM [15]: 11.8% | inhibition at 20 µM [16]: -5.1% | EC50 [17]: > 10 µM
SMILES: O=C(O)CCc1nnc(C(=O)Nc2cccc(-c3ccc(F)cc3)c2)s1
inhibition at 4 h, 20 µM [2]: -1% | inhibition at 4 h, 1 µM [6]: -6% | inhibition at 4 h, 5 µM [11]: -1%

inhibition at 20 µM [3]: 18.8% | EC50 [4]: > 10 µM | EC50 [1]: 0.58 µM | microsomal CLint at 2 µM [7]: 241 µL/min/mg | logD [8]: 0.95 | half-life at 1 µM [9]: 0.34 h | inhibition at 20 µM [10]: 12.8% | EC50 [12]: > 10 µM | half-life at 2 µM [13]: 0.115 h | inhibition at 20 µM [14]: -3.3% | inhibition at 20 µM [15]: 6.6% | inhibition at 20 µM [16]: -28.7% | EC50 [17]: > 10 µM
SMILES: O=C(O)CCc1ccc(OCc2nnc(C(=O)Nc3ccccc3F)s2)cc1
inhibition at 4 h, 20 µM [2]: 4% | inhibition at 4 h, 1 µM [6]: 9% | inhibition at 4 h, 5 µM [11]: -7%

EC50 [1]: 1.19 µM
SMILES: O=C(O)CCc1ccc(OCc2nnc(C(=O)Nc3cccc(F)c3)s2)cc1

EC50 [4]: > 10 µM | EC50 [1]: 0.58 µM | EC50 [12]: > 10 µM | EC50 [17]: > 10 µM
SMILES: O=C(O)CCc1ccc(OCc2nnc(C(=O)Nc3ccc(F)c(F)c3)s2)cc1

EC50 [1]: 3.69 µM
SMILES: O=C(O)CCc1ccc(OCc2nnc(C(=O)Nc3ccc(Cl)cc3)s2)cc1

EC50 [1]: 1.77 µM
SMILES: Cc1cccc(NC(=O)c2nnc(COc3ccc(CCC(=O)O)cc3)s2)c1

EC50 [1]: 1.06 µM
SMILES: O=C(O)CCc1ccc(OCc2nnc(C(=O)Nc3ccccc3)s2)cc1
